From ChEMBL document CHEMBL3877257, “New isoxazolidinone and 3,4-dehydro-β-proline derivatives as antibacterial agents and MAO-inhibitors: A complex balance between two activities” (Eur J Med Chem, 2016)
Values after ≈ are worked out from the molar mass of the structure shown.

How the values were obtained:
Staphylococcus aureus [1] = experiment: Antibacterial activity against Staphylococcus aureus ATCC 29213 after 18 to 24 hrs by broth microdilution method; assay type: functional
Method in brief: (§1)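 Broth microdilution per CLSI: serial 2-fold dilutions in Mueller-Hinton broth, compounds dissolved in DMSO; equal volume of inoculum at 1x10^6 CFU/mL added to each well; 37 C for 18-24 h. MIC = lowest concentration with no visible turbidity. Clinical S. aureus strains (MRSA and MSSA) were 12 recent isolates with characterized susceptibility.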

Enterococcus faecalis = experiment: Antibacterial activity against Enterococcus faecalis ATCC 29212 after 18 to 24 hrs by broth microdilution method; assay type: functional; method in brief: as §1
[2] = Cytotoxicity against human HepG2 cells assessed as cell viability at 100 ug/mL after 24 hrs by prestoblue assay; assay type: toxicity, cell-based; settings: read-out: Activity
Method in brief: (§2)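 HepG2 grown in DMEM with 10% heat-inactivated FBS on collagen; seeded at 45,000 cells/cm2, treated two days later for 24 h across 10-100 µg/mL. Viability read with resazurin-based PrestoBlue, 1 h at 37°C, absorbance 570 nm (reference 600 nm). Mean ± SEM, three experiments in triplicate, Student's t test.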

HepG2 [3] = experiment: Inhibition of MAO activity in human HepG2 cells at 10 ug/mL after 24 hrs by spectrophotometric method; assay type: cell-based
Method in brief: (§3)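 HepG2 on collagen, seeded at 45,000 cells/cm2, dosed two days later at 10-100 µg/mL for 24 h. Lysate MAO was measured by Amplex Red/HRP H2O2 detection, 30 min at room temperature, absorbance 570 nm. Mean ± SEM of three experiments in triplicate.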

HepG2 [4] = experiment: Inhibition of MAO activity in human HepG2 cells at 100 ug/mL after 24 hrs by spectrophotometric method; assay type: cell-based; method in brief: as §3
Staphylococcus aureus [5] = experiment: Antibacterial activity against Staphylococcus aureus clinical isolate after 18 to 24 hrs by broth microdilution method; assay type: functional; method in brief: as §1
[6] = Cytotoxicity against human HepG2 cells assessed as decrease in cell viability at 10 ug/mL after 24 hrs by prestoblue assay; assay type: toxicity, cell-based; settings: hepg2, 24 h; method in brief: as §2

Row | SMILES | MIC (Staphylococcus aureus [1]) | MIC (Enterococcus faecalis) | viability at 24 h, 100 ug/mL [2] | inhibition (HepG2 [3]) | inhibition (HepG2 [4]) | MIC (Staphylococcus aureus [5]) | MIC50 (Staphylococcus aureus [5]) | MIC90 (Staphylococcus aureus [5]) | Activity [6]
1 | CCNC(=O)C1C(=O)ON(C(=O)c2ccc(N3CCOCC3)c(F)c2)C1C1CCCCC1 (stereo not drawn) | > 128 µg/mL | > 128 µg/mL | 10% | 25% | 45% | 32 to 128 µg/mL (≈ 71.5 to 286 µM) | 64 µg/mL (≈ 143 µM) | > 128 µg/mL | Non-Toxic
2 | CCNC(=O)C1C(=O)ON(C(=O)c2ccc(N3CCOCC3)c(F)c2)C1C(C)C (stereo not drawn) | > 128 µg/mL | > 128 µg/mL | 10% | 25% | 45% | > 128 µg/mL | > 128 µg/mL | > 128 µg/mL | Non-Toxic
3 | CC(=O)NC[C@H]1CN(c2ccc(N3CCOCC3)c(F)c2)C(=O)O1 [LINEZOLID] | – | – | – | – | 15% | 1 to 4 µg/mL (≈ 2.96 to 11.9 µM) | 2 µg/mL (≈ 5.93 µM) | 2 µg/mL (≈ 5.93 µM) | –
4 | CCNC(=O)C1=CCN(C(=O)c2ccc(N3CCOCC3)c(F)c2)[C@@H]1C(C)C | > 128 µg/mL | > 128 µg/mL | 10% | – | – | > 128 µg/mL | > 128 µg/mL | > 128 µg/mL | Non-Toxic
5 | CCNC(=O)C1=CCN(C(=O)c2ccc(N3CCOCC3)c(F)c2)[C@H]1C(C)C | > 128 µg/mL | > 128 µg/mL | 20% | 25% | 45% | > 128 µg/mL | > 128 µg/mL | > 128 µg/mL | Non-Toxic
